The text below walks through data of ChEMBL document CHEMBL1127405, “Synthesis and antitumor evaluation of bis[(pivaloyloxy)methyl] 2'-deoxy-5-fluorouridine 5'-monophosphate (FdUMP): a strategy to introduce nucleotides into cells” (J Med Chem, 1994).

The ILS is the gain in survival time of treated over control animals, in per cent. For orientation: IC50 means the concentration at which inhibition is half-maximal.

Assay [1] concerns Mus musculus. Description: The compound was tested for change in weight for mice implanted intraperitoneally with P-388/0 Leukemia cell line at 160 mg/kg. Type of assay: functional. The note with it: route intraperitoneal. In short, it runs like this: (§1)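 Male BDF1 mice inoculated ip on day 0 with 1 × 10^6 leukemia cells (six mice per group, average weight 22 g). Dosing ip once daily for 5 consecutive days starting 24 h after implantation. Fluoropyrimidine references in 0.9% saline; prodrugs formulated with Emulphor 620; vehicle controls 0.2 mL. Percent body weight change recorded per group.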

In assay [2] the test system is Mus musculus. Description: The compound was tested for change in weight for mice implanted intraperitoneally with P-388/FU Leukemia cell line at 360 mg/kg. The note with it: route intraperitoneal. It counts as functional. An outline of the steps: as §1
The subject of assay [3] is Mus musculus. Description: The compound was tested for increase in life span for mice implanted intraperitoneally with P-388/0 Leukemia cell line at 360 mg/kg. Type of assay: functional. To be noted: P388, ip, route intraperitoneal. In short, it runs like this:
(§2)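 Male BDF1 mice, six per group, implanted ip with 1×10^6 P-388/0 or P-388/FU cells on day 0. Dosed ip daily for 5 days from 24 h post-implant, in saline or Emulphor 620 vehicle. Mice observed until death. %ILS = (T/C − 1)×100, from median survival of treated mice (T) versus saline-treated controls (C).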

For assay [4], the system named is Mus musculus. Briefly: The compound was tested for increase in life span for mice implanted intraperitoneally with P-388/0 Leukemia cell line at 160 mg/kg. Type of assay: functional. The note with it: P388, ip, route intraperitoneal. In short, it runs like this: as §2
Assay [5] has as its system Mus musculus. Description: The compound was tested for mean survival time for 15 mice implanted Intraperitoneally with P-388/0 Leukemia cell line at 240 mg/kg. Type of assay: functional. The note with it: route intraperitoneal. In short, it runs like this: (§3)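 P-388/0 or P-388/FU cells (1×10^6) implanted ip into male BDF1 mice on day 0. Dosing was ip, daily for 5 consecutive days beginning 24 h later, in saline or Emulphor 620 vehicle. Six mice per treated group. Animals followed to death and median survival time recorded in days. The control group had 15 mice.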

Assay [6] deals with Mus musculus. Briefly: The compound was tested for increase in life span for mice implanted intraperitoneally with P-388/FU Leukemia cell line at 160 mg/kg. It counts as functional. To be noted: P388, ip, route intraperitoneal. In short, it runs like this:
as §2

Assay [7] has as its system Mus musculus. Briefly: The compound was tested for change in weight for mice implanted intraperitoneally with P-388/FU Leukemia cell line at 160 mg/kg. The note with it: route intraperitoneal. It counts as functional. In short, it runs like this: as §1
Assay [8] concerns Mus musculus. Description: The compound was tested for change in weight for mice implanted intraperitoneally with P-388/FU Leukemia cell line at 240 mg/kg. It counts as functional. To be noted: route intraperitoneal. In short, it runs like this:
as §1

In assay [9] the test system is Mus musculus. Description: The compound was tested for change in weight for mice implanted intraperitoneally with P-388/0 Leukemia cell line at 360 mg/kg. To be noted: route intraperitoneal. Type of assay: functional. An outline of the steps: as §1
Assay [10] has as its system Mus musculus. Briefly: The compound was tested for mean survival time for 15 mice implanted Intraperitoneally with P-388/0 Leukemia cell line at 360 mg/kg. It counts as functional. To be noted: route intraperitoneal. An outline of the steps:
as §3

Assay [11] concerns Mus musculus. Description: The compound was tested for mean survival time for 15 mice implanted Intraperitoneally with P-388/0 Leukemia cell line at 160 mg/kg. It counts as functional. To be noted: route intraperitoneal. An outline of the steps:
as §3

Assay [12] relates to CHO. Description: The minimun drug concentration that gives rise to colonies containing fewer than 50 cells after incubation at 37 degree C against chinese hamster ovary cells 20 fold resistant to fluoroudine. It counts as functional, cell-based. The note with it: Cricetulus griseus. In short, it runs like this: (§4)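 About 200 cells per dish were grown as clones in drug at 0, 0.5, 1.5, 5, 10, 50 or 100 μM for 7 d at 37 °C in humidified CO2. Colonies were fixed with 10% formaldehyde and stained with 0.1% crystal violet. The value is the lowest tested concentration giving colonies of fewer than 50 cells.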

For assay [13], the system named is Mus musculus. Briefly: The compound was tested for mean survival time for 15 mice implanted Intraperitoneally with P-388/FU Leukemia cell line at 360 mg/kg. It counts as functional. The note with it: route intraperitoneal. An outline of the steps:
as §3

The subject of assay [14] is Mus musculus. Briefly: The compound was tested for increase in life span for mice implanted intraperitoneally with P-388/0 Leukemia cell line at 240 mg/kg. It counts as functional. To be noted: P388, ip, route intraperitoneal. In short, it runs like this: as §2
Assay [15] concerns CHO. Briefly: The minimun drug concentration that gives rise to colonies containing fewer than 50 cells after incubation at 37 degree C against chinese hamster ovary cells. To be noted: Cricetulus griseus. It counts as functional, cell-based. In short, it runs like this:
as §4

Assay [16] deals with Mus musculus. Briefly: The compound was tested for change in weight for mice implanted intraperitoneally with P-388/0 Leukemia cell line at 240 mg/kg. Type of assay: functional. To be noted: route intraperitoneal. An outline of the steps:
as §1

In assay [17] the test system is Mus musculus. Description: The compound was tested for mean survival time for 15 mice implanted Intraperitoneally with P-388/FU Leukemia cell line at 160 mg/kg. Type of assay: functional. To be noted: route intraperitoneal. An outline of the steps:
as §3

Assay [18] deals with Mus musculus. Description: The compound was tested for mean survival time for 15 mice implanted Intraperitoneally with P-388/FU Leukemia cell line at 240 mg/kg. The note with it: route intraperitoneal. It counts as functional. In short, it runs like this:
as §3

The subject of assay [19] is Mus musculus. Briefly: The compound was tested for increase in life span for mice implanted intraperitoneally with P-388/FU Leukemia cell line at 360 mg/kg. Type of assay: functional. The note with it: P388, ip, route intraperitoneal. In short, it runs like this: as §2
Assay [20] has as its system Mus musculus. Description: The compound was tested for increase in life span for mice implanted intraperitoneally with P-388/FU Leukemia cell line at 240 mg/kg. It counts as functional. To be noted: P388, ip, route intraperitoneal. In short, it runs like this:
as §2

With `CC(=O)O[C@H]1C[C@H](n2cc(F)c(=O)[nH]c2=O)O[C@@H]1COP(=O)(OCOC(=O)C(C)(C)C)OCOC(=O)C(C)(C)C`, the Weight change was -9% with Mus musculus [1]; -13% in the assay on Mus musculus [2]; -9% in the assay on Mus musculus [7]; -12% in the assay on Mus musculus [8]; -15% in the assay on Mus musculus [9]; -15% with Mus musculus [16]. Also, the ILS at 360 mg/kg with Mus musculus [3] amounted to 82%; in the assay on Mus musculus [19], 45%. The increase in lifespan (ILS) at 160 mg/kg in the assay with Mus musculus [4] and in the assay on Mus musculus [6] was 36% throughout. In addition, the MST in the assay with Mus musculus [5] turned out to be 16 days; in the assay on Mus musculus [10], 20 days; with Mus musculus [11] it was 15 days; in the assay on Mus musculus [13], 16 days; in the assay with Mus musculus [17] it was 15 days; in the assay with Mus musculus [18] it was 16 days. Further, the IC50 with CHO [12] and with CHO [15] was 5 µM throughout. Besides, the increase in life span (ILS) at 240 mg/kg in the assay with Mus musculus [14] and with Mus musculus [20] was 45% throughout.
